Data set [1] concerns HSV-1 strain K26 (GFP-expressing). The data set is described as follows: 3D bioprinted HSE, submerged model, apical HSV-1 infection, GFP signal. Format: cell-based. Conditions: for Emax: Human alphaherpesvirus 1, 48 h, read-out: submerged Max Inhibition (%); for submerged Curve Class: CRC class for HSV-1 inhibition. The method, boiled down:
(§1)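 Skin equivalent: printed fibrin/gelatin/collagen dermis with tdTomato-labelled fibroblasts and 20,000 keratinocytes on a transwell. One day after keratinocyte seeding, GFP HSV-1 K26 (MOI 0.1) was added apically and test compound to the basal medium, and tissues fixed at 48 hpi. GFP and tdTomato total fluorescence were read from 4X z-stack maximum projections within a ~4 mm circular mask. Values were normalised to DMSO-infected and uninfected wells. Triplicate dose-response, curve-classed.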

For data set [2] the test system is unchanged. Format: cell-based. The settings on record: 2D monoculture.
A short description of data set [3]: 3D bioprinted HSE, submerged model, tdTomato signal. Format: cell-based, human. The settings on record: human. The essentials: as §1
Data set [4] can be described thus: 3D bioprinted HSE, ALI model, tdTomato signal. Format: cell-based, human. The settings on record: human. The essentials:
(§2)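 Bioprinted dermal base (fibrinogen, gelatin, collagen I) on a transwell membrane, with 20,000 keratinocytes seeded on top and tdTomato-labelled fibroblasts. Four days after air-lift, GFP HSV-1 K26 (MOI 0.1, in cornification medium) and test compound were added basally, and tissues fixed at 48 hpi. Imaging: 4X z-stack maximum projection, edge mask and ≥14.8 µm object filter. GFP and tdTomato were normalised to infected DMSO and uninfected controls (tdTomato floor 0). Triplicate dose-response, curve-classed.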

Data set [5] relates to HSV-1 strain K26 (GFP-expressing). The data set is described as follows: 3D bioprinted HSE, ALI model, basolateral HSV-1 infection, GFP signal. Type of data set: cell-based. The settings on record: for Emax: Human alphaherpesvirus 1, 48 h, read-out: ALI Max Inhibition (%); for ALI Curve Class: CRC class for HSV-1 inhibition. The essentials: as §2
Data set [6] relates to tdTomato fibroblasts. Description: 3D bioprinted HSE, submerged model, tdTomato signal. Format: cell-based, human. Conditions: for CC50: read-out: submerged CC50, tdTomato fibroblasts, triplicate. The method, boiled down: as §1
In data set [7] the test system is tdTomato fibroblasts. The data set is described as follows: 3D bioprinted HSE, ALI model, tdTomato signal. Format: cell-based, human. Conditions: read-out: ALI CC50; tdTomato fibroblasts, triplicate. The method, boiled down: as §2
Data set [8] deals with HSV-1 strain K26 (GFP-expressing). Format: cell-based. Conditions: 2D monoculture; for selectivity ratio: read-out: selectivity index in fibroblasts.
In another data set the test system is primary keratinocytes. The data set is described as follows: 2D cytotoxicity in uninfected primary keratinocytes. The settings on record: absence of viral infection. Type of data set: cell-based, human.
Setting [9] is: Human alphaherpesvirus 1, read-out: submerged IC50 (μM).
The mark [10] stands for this setting: Human alphaherpesvirus 1, read-out: ALI IC50 (μM).
Where [11] appears, read: read-out: submerged IC50, triplicate, 48HPI.

As a reminder, the IC50 is the concentration needed to halve the response being measured. The term CC50 denotes the concentration that lowers cell viability or growth by half. Turning to `COc1ccc(-c2nc(N3CCOCC3)c3sc(CN(C)c4ncc(C(=O)NO)cn4)cc3n2)cn1` [Fimepinostat], the results for the Emax in data set [1] and in data set [5] were 87.4% and 88.6%, respectively. The IC50 was 1.48 µM in data set [1] (setting [9]) and < 0.04 µM in data set [5] (setting [10]). Further, the “inhibition of viral GFP expression in keratinocytes” value in [2] was “at least 50%”. For the same compound, the CC50 at 48 h in data set [3] and in data set [4] was > 10000 nM throughout.

Consider `CC(C)c1cnn2c(NCc3ccccc3-n3cccn3)nc(OC3CCCNC3)nc12` (centres unmarked) [LDC4297], for which the “submerged Curve Class” value in [1] (triplicate) is on record as −2.1. Moreover, the IC50 in data set [1] (setting [11]) is 0.68 µM; in [5] (read-out: ALI IC50, triplicate, 48HPI), 0.11 µM. Besides, the “submerged Max Inhibition (%)” value in data set [1] (triplicate, 48HPI) was found to be 94.82%. For the same compound, the CC50 with tdTomato fibroblasts [6] and in the data set with tdTomato fibroblasts [7] was > 10000 nM each time. The “ALI Curve Class” value in [5] (triplicate) is given as −1.1. The “ALI Max Inhibition (%)” value in data set [5] (triplicate, 48HPI) is given as 99.87%.

In the case of `Cc1nc(N(C)C(=O)Cc2ccc(-c3ccccn3)cc2)sc1S(N)(=O)=O` [Pritelivir], the Emax in [1] is 94.6%; in data set [5], 102%. Further, the IC50 worked out at 0.5 µM in data set [1] (setting [9]) and 0.21 µM in data set [5] (setting [10]). The “selectivity index in keratinocytes” value in data set [2] is > 250. The cytotoxic concentration (CC50) at 48 h in [3] and in [4] was > 10000 nM each time. Further, the “selectivity index in fibroblasts” value in [8] is on record as > 400.

For the compound Fluoroemetine, the CC50 with tdTomato fibroblasts [6] and in the data set on tdTomato fibroblasts [7] was > 10000 nM throughout.

Turning to `O=C(/C=C\n1cnc(-c2cc(C(F)(F)F)cc(C(F)(F)F)c2)n1)NNc1ccccn1` [Verdinexor], the Emax in data set [1] is 68.6%; in data set [5] it was 108%. Moreover, the IC50 was 0.48 µM in [1] (setting [9]) and 0.17 µM in data set [5] (setting [10]). Moreover, in data set [2], the “inhibition of viral GFP expression in keratinocytes” value is listed as “at least 50%”. Moreover, the CC50 at 48 h in data set [3] and in data set [4] was > 10000 nM each time.

For the compound `O=C(Nc1ccc([N+](=O)[O-])cc1Cl)c1cc(Cl)ccc1O` [Niclosamide], the Emax in data set [1] is 97.1%; in [5] it was 98.7%. In addition, the IC50 in [1] (setting [9]) came out at 0.39 µM; in [5] (setting [10]), 0.11 µM. In addition, the CC50 at 48 h in data set [3] and in data set [4] was > 10000 nM in each case.

With `CC1(C)CC(=O)c2c(C(F)(F)F)nn(-c3ccc(C(N)=O)c(N[C@H]4CC[C@H](O)CC4)c3)c2C1` [SNX-2112], the values for the Emax in data set [1] and in [5] were 102% and 107%, respectively. Besides, the IC50 in data set [1] (setting [9]) is 0.05 µM; in data set [5] (setting [10]) it was < 0.04 µM. Further, the toxicity in keratinocytes entry in the data set with primary keratinocytes was “showed toxicity in keratinocytes”. In addition, the CC50 at 48 h in data set [3] is 1140 nM; in data set [4], > 10000 nM.

With `CC(=O)O[C@H]1C[C@H](O[C@H]2[C@@H](O)C[C@H](O[C@H]3[C@@H](O)C[C@H](O[C@H]4CC[C@@]5(C)[C@H](CC[C@@H]6[C@@H]5C[C@@H](O)[C@]5(C)[C@@H](C7=CC(=O)OC7)CC[C@]65O)C4)O[C@@H]3C)O[C@@H]2C)O[C@H](C)[C@H]1O[C@@H]1O[C@H](CO)[C@@H](O)[C@H](O)[C@H]1O` [Lanatoside C], the Emax came to 107% in data set [1] and 99.5% in data set [5]. Also, the results for the IC50 in data set [1] (setting [9]) and in [5] (setting [10]) were 0.09 µM and 0.08 µM, respectively. Also, in the data set on primary keratinocytes, the toxicity in keratinocytes entry is “showed toxicity in keratinocytes”. Moreover, the CC50 at 48 h in data set [3] is 2490 nM; in data set [4], > 10000 nM. Besides, the selectivity ratio in data set [8] is > 750.

For `Cc1cccc(C)c1N(CC(=O)Nc1ccc(-c2ncon2)cc1)C(=O)C1CCS(=O)(=O)CC1` [Amenamevir], the Emax in [1] is 85.3%; in data set [5] it was 112%. The half-maximal inhibitory concentration (IC50) in data set [1] (setting [9]) came out at 0.27 µM; in data set [5] (setting [10]) it was 0.16 µM. In data set [2], the “selectivity index in keratinocytes” value is on record as > 250. Besides, the CC50 at 48 h in [3] and in data set [4] was > 10000 nM in each case. In addition, the “selectivity index in fibroblasts” value in data set [8] is > 400.

`Nc1nc2c(ncn2COCCO)c(=O)[nH]1` [Acyclovir]: the IC50 is 0.36 µM in data set [1] (submerged tissues, assay validation, fig. S5) and < 0.04 µM in data set [5] (Human alphaherpesvirus 1). In addition, the “cytotoxic effects on the fibroblasts” value in the data set with tdTomato fibroblasts [6] (submerged and ALI models, tdTomato signal) is recorded as “minimal cytotoxic effects”.

For `C=CC(=O)N1CC/C(=C\c2ccc(F)c([N+](=O)[O-])c2)C(=O)/C(=C/c2ccc(F)c([N+](=O)[O-])c2)C1` [VLX1570], the “submerged Curve Class” value in [1] (triplicate) is listed as −2.5. The IC50 worked out at 6.67 µM in data set [1] (setting [11]) and 0.16 µM in [5] (setting [10]). For the same compound, in [1] (triplicate, 48HPI), the “submerged Max Inhibition (%)” value was 55.49%. The CC50 is 8410 nM in the data set with tdTomato fibroblasts [6] and > 10000 nM with tdTomato fibroblasts [7]. Also, in [5] (triplicate), the “ALI Curve Class” value is given as −1.1. Also, the “ALI Max Inhibition (%)” value in data set [5] (triplicate, 48HPI) amounted to 101.22%.

On to `Nc1ccn([C@@H]2O[C@H](CO)[C@@H](O)C2(F)F)c(=O)n1` [Gemcitabine], for which the Emax in data set [1] is 99.8%; in [5] it was 102%. Moreover, the IC50 is 0.19 µM in data set [1] (setting [9]) and 0.16 µM in data set [5] (setting [10]). For the same compound, in the data set with primary keratinocytes, the toxicity in keratinocytes entry is “showed toxicity in keratinocytes”. Besides, the cytotoxic concentration (CC50) at 48 h in [3] and in data set [4] was > 10000 nM in each case. The selectivity ratio in data set [8] was > 750.
